Series [1] relates to Caco-2 cell monolayers. Put plainly: Bidirectional transepithelial transport across Caco-2 cell monolayers. The series is classed as in vitro ADME, human. To be noted: for increase of the efflux (B–A): physiological pH 7.4/7.4.
A short description of series [2]: pKa / ionisation. Format: physicochemical. The following applies: at both pH 6.8 and 7.4.
The subject of series [3] is Caco-2 cell monolayers. In words: Paracellular transport of [^3H]-mannitol across Caco-2 monolayers. The series is classed as in vitro ADME, human. The following applies: apical to basolateral (A-B), over 3 hr. Put shortly: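 Caco-2 TC7 cells (passages 40–55) seeded at 65,000 cells/cm2 on 0.4 µm polycarbonate Transwell inserts and used 20–21 days post-seeding. [3H]-mannitol (0.5 µCi/ml) serves as the paracellular marker for tight-junction integrity. Apical-to-basolateral permeability is followed over 3 hr, with basolateral samples taken at several times and counted by liquid scintillation.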

Series [4] can be described thus: Bidirectional transepithelial transport across Caco-2 cell monolayers. The series is classed as in vitro ADME, human. The following applies: human, rhodamine 123 5 µM, pH 6.8/7.4, control (no inhibitor).
Series [5] has as its system P-gp. Described as above. The series is classed as in vitro ADME, human. To be noted: human, Caco-2, pH 6.8, with cyclosporine A 10 µM, rhodamine 123 5 µM, pH 6.8/7.4, + cyclosporine A 10 µM.
[6] abbreviates: 1 µM, pH 6.8/7.4, + 10 µM Cyclosporine A.
Where [7] appears, read: 1 µM, pH 7.4/7.4, + 4 µM GF120918.
[8] abbreviates: 1 µM, pH 7.4/7.4, + 10 µM Cyclosporine A.
[9] abbreviates: 1 µM, pH 7.4/7.4, no inhibitor, control of GF120918 experiment (Table 2).
[10] abbreviates: 10 µM, pH 6.8/7.4, + 10 µM Cyclosporine A.
[11] abbreviates: 10 µM, pH 6.8/7.4, no inhibitor.
[12] abbreviates: 10 µM, pH 7.4/7.4, + 10 µM Cyclosporine A.
The mark [13] stands for this setting: 10 µM, pH 7.4/7.4, no inhibitor.
[14] abbreviates: 50 µM, pH 6.8/7.4, + 10 µM Cyclosporine A.
[15] abbreviates: 50 µM, pH 6.8/7.4, no inhibitor.
Setting [16] is: 50 µM, pH 7.4/7.4, + 10 µM Cyclosporine A.
Setting [17] is: 50 µM, pH 7.4/7.4, no inhibitor.
[18] abbreviates: 100 µM, pH 6.8/7.4, + 10 µM Cyclosporine A.
Setting [19] is: 100 µM, pH 6.8/7.4, no inhibitor.
The mark [20] stands for this setting: 100 µM, pH 7.4/7.4, + 10 µM Cyclosporine A.
[21] abbreviates: 100 µM, pH 7.4/7.4, no inhibitor.
Setting [22] is: in the presence of cyclosporine A.

Structures can show the parent of a compound that is named as a salt. Where only a bound is given, the exact number is not on record here.

Take `COc1cccc(C2(O)CCCCC2CN(C)C)c1` (single isomer, unassigned; (+)) [(+)-TMD, (+)-tramadol]: the “Papp (A – B)” value was 15.6 ± 1.2 (cm/sec.) (10^−6) in series [1] (setting [6]); 14.1 ± 0.8 (cm/sec.) (10^−6) in series [1] (1 µM, pH 6.8/7.4, no inhibitor); 45.8 ± 3.7 (cm/sec.) (10^−6) in series [1] (setting [7]); 26.2 ± 3.4 (cm/sec.) (10^−6) in series [1] (setting [8]); 28.1 ± 0.5 (cm/sec.) (10^−6) in series [1] (1 µM, pH 7.4/7.4, no inhibitor); 42.6 ± 6.2 (cm/sec.) (10^−6) in series [1] (setting [9]). Also, the “Papp (A – B)” value in series [1] (setting [10]) is reported as 9.6 ± 1.1 (cm/sec.) (10^−6); in series [1] (setting [11]) it was 11.0 ± 0.7 (cm/sec.) (10^−6); in series [1] (setting [12]), 30.2 ± 2.1 (cm/sec.) (10^−6); in series [1] (setting [13]), 33.5 ± 1.4 (cm/sec.) (10^−6); in series [1] (setting [14]) it was 9.3 ± 0.6 (cm/sec.) (10^−6); in series [1] (setting [15]), 10.3 ± 0.5 (cm/sec.) (10^−6). Besides, the “Papp (A – B)” value in series [1] (setting [16]) is 49.9 ± 2.5 (cm/sec.) (10^−6); in series [1] (setting [17]), 52.5 ± 1.1 (cm/sec.) (10^−6); in series [1] (setting [18]), 21.7 ± 1.9 (cm/sec.) (10^−6); in series [1] (setting [19]), 22.6 ± 1.9 (cm/sec.) (10^−6); in series [1] (setting [20]), 39.1 ± 1.5 (cm/sec.) (10^−6); in series [1] (setting [21]), 41.7 ± 3.6 (cm/sec.) (10^−6). For the same compound, the “Papp (B – A)” value in series [1] (setting [6]) is recorded as 34.0 ± 0.7 (cm/sec.) (10^−6); in series [1] (1 µM, pH 6.8/7.4, no inhibitor), 31.1 ± 0.8 (cm/sec.) (10^−6); in series [1] (setting [7]), 60.6 ± 2.1 (cm/sec.) (10^−6); in series [1] (setting [8]), 34.6 ± 0.8 (cm/sec.) (10^−6); in series [1] (1 µM, pH 7.4/7.4, no inhibitor) it was 31.5 ± 1.3 (cm/sec.) (10^−6); in series [1] (setting [9]), 52.3 ± 2.9 (cm/sec.) (10^−6). Besides, the “Papp (B – A)” value in series [1] (setting [10]) is on record as 28.8 ± 0.6 (cm/sec.) (10^−6); in series [1] (setting [11]) it was 26.9 ± 0.5 (cm/sec.) (10^−6); in series [1] (setting [12]) it was 39.4 ± 0.8 (cm/sec.) (10^−6); in series [1] (setting [13]), 38.8 ± 1.6 (cm/sec.) (10^−6); in series [1] (setting [14]) it was 31.2 ± 0.7 (cm/sec.) (10^−6); in series [1] (setting [15]), 25.6 ± 2.3 (cm/sec.) (10^−6). Also, the “Papp (B – A)” value in series [1] (setting [16]) is 69.6 ± 0.7 (cm/sec.) (10^−6); in series [1] (setting [17]), 65.3 ± 1.0 (cm/sec.) (10^−6); in series [1] (setting [18]), 61.7 ± 2.0 (cm/sec.) (10^−6); in series [1] (setting [19]), 60.9 ± 1.3 (cm/sec.) (10^−6); in series [1] (setting [20]) it was 68.2 ± 0.9 (cm/sec.) (10^−6); in series [1] (setting [21]) it was 66.9 ± 0.4 (cm/sec.) (10^−6). For the same compound, the “increase of the efflux (B–A)” value in series [1] (GF120918, 1 µM) was 17%; in series [1] (setting [22]), “up to 10%”.
`COc1cccc(C2(O)CCCCC2CN(C)C)c1` (single isomer, unassigned; (-)) [(−)-TMD, (−)-tramadol]: the “Papp (A – B)” value in series [1] (setting [6]) is on record as 18.7 ± 1.1 (cm/sec.) (10^−6); in series [1] (1 µM, pH 6.8/7.4, no inhibitor), 16.7 ± 0.5 (cm/sec.) (10^−6); in series [1] (setting [7]), 44.8 ± 4.0 (cm/sec.) (10^−6); in series [1] (setting [8]) it was 29.2 ± 1.1 (cm/sec.) (10^−6); in series [1] (1 µM, pH 7.4/7.4, no inhibitor) it was 31.0 ± 1.9 (cm/sec.) (10^−6); in series [1] (setting [9]), 43.8 ± 5.8 (cm/sec.) (10^−6). Moreover, the “Papp (A – B)” value in series [1] (setting [10]) is reported as 10.2 ± 1.0 (cm/sec.) (10^−6); in series [1] (setting [11]), 11.0 ± 0.5 (cm/sec.) (10^−6); in series [1] (setting [12]), 29.9 ± 1.5 (cm/sec.) (10^−6); in series [1] (setting [13]), 33.5 ± 2.2 (cm/sec.) (10^−6); in series [1] (setting [14]) it was 9.4 ± 0.6 (cm/sec.) (10^−6); in series [1] (setting [15]), 10.3 ± 0.5 (cm/sec.) (10^−6). The “Papp (A – B)” value in series [1] (setting [16]) is listed as 50.9 ± 1.7 (cm/sec.) (10^−6); in series [1] (setting [17]), 52.9 ± 1.0 (cm/sec.) (10^−6); in series [1] (setting [18]) it was 21.7 ± 2.0 (cm/sec.) (10^−6); in series [1] (setting [19]), 22.4 ± 1.8 (cm/sec.) (10^−6); in series [1] (setting [20]), 37.3 ± 1.0 (cm/sec.) (10^−6); in series [1] (setting [21]), 41.1 ± 2.9 (cm/sec.) (10^−6). Besides, the “Papp (B – A)” value is listed as 36.0 ± 0.3 (cm/sec.) (10^−6) in series [1] (setting [6]); 32.2 ± 0.5 (cm/sec.) (10^−6) in series [1] (1 µM, pH 6.8/7.4, no inhibitor); 61.3 ± 2.8 (cm/sec.) (10^−6) in series [1] (setting [7]); 34.2 ± 0.8 (cm/sec.) (10^−6) in series [1] (setting [8]); 30.8 ± 1.8 (cm/sec.) (10^−6) in series [1] (1 µM, pH 7.4/7.4, no inhibitor); 51.1 ± 1.9 (cm/sec.) (10^−6) in series [1] (setting [9]). The “Papp (B – A)” value in series [1] (setting [10]) is reported as 28.9 ± 0.5 (cm/sec.) (10^−6); in series [1] (setting [11]), 26.9 ± 0.5 (cm/sec.) (10^−6); in series [1] (setting [12]), 39.0 ± 0.6 (cm/sec.) (10^−6); in series [1] (setting [13]), 37.2 ± 0.4 (cm/sec.) (10^−6); in series [1] (setting [14]) it was 31.2 ± 0.8 (cm/sec.) (10^−6); in series [1] (setting [15]), 25.4 ± 2.3 (cm/sec.) (10^−6). The “Papp (B – A)” value in series [1] (setting [16]) is reported as 68.9 ± 0.4 (cm/sec.) (10^−6); in series [1] (setting [17]) it was 63.4 ± 3.8 (cm/sec.) (10^−6); in series [1] (setting [18]), 62.5 ± 2.0 (cm/sec.) (10^−6); in series [1] (setting [19]) it was 61.3 ± 1.0 (cm/sec.) (10^−6); in series [1] (setting [20]) it was 67.7 ± 1.5 (cm/sec.) (10^−6); in series [1] (setting [21]), 64.3 ± 3.4 (cm/sec.) (10^−6). Besides, the “increase of the efflux (B–A)” value in series [1] (GF120918, 1 µM) is 17%; in series [1] (setting [22]), “up to 10%”.
Turning to `COc1cccc(C2(O)CCCCC2CN(C)C)c1` (centres unmarked) [TMD, Tramadol hydrochloride], the “ionised (protonated) form” value in series [2] was 100%.
In the case of `OC[C@@H](O)[C@@H](O)[C@H](O)[C@H](O)CO` [[^3H]-mannitol], in series [3], the transport rate is < 1 % per hr.
As to `COC(=O)c1ccccc1-c1c2ccc(=N)cc-2oc2cc(N)ccc12` [rhodamine 123], the Papp A→B at 3 h, 5 µM in series [4] (Caco-2, pH 6.8, Papp(A–B)) turned out to be 4.8 ± 0.2 ×10⁻⁶ cm/s; in series [5] (Papp(A–B)), 7.8 ± 0.3 ×10⁻⁶ cm/s. The Papp B→A at 3 hr, 5 µM amounted to 6.4 ± 0.7 ×10⁻⁶ cm/s in series [4] (Caco-2, pH 6.8, Papp(B–A)) and 1.2 ± 0.3 ×10⁻⁶ cm/s in series [5] (Papp(B–A)). Moreover, the “decrease of secretory transport” value in series [1] (in the presence of the P-gp inhibitor cyclosporine A) is 80%.
